Here are results for 54 sequences from the array DNA melting data of Ke et al. (doi:10.1101/2024.01.08.574731).

Data set [1] can be described thus: melting temperature; fluorescence melt of hairpins on a sequencing array, two-state fit, raised by 9.35 °C to match UV melts. Particulars: sodium 0.088 M. The method in brief:
(§1)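 Folding enthalpy and melting temperature were estimated with bootstrapped two-state fits and combined across four replicates by inverse-variance weighting, with fitted temperatures raised by 9.35 °C to match UV melts. The data were Cy3 fluorescence of library hairpins, with annealed Cy3 and quencher oligos, on a sequenced MiSeq flow cell in 50 mM Na-HEPES pH 8.0, 25 mM NaCl, imaged in 2.5 °C steps up to 60 °C and normalised to pre-quench Cy3 and control constructs.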

A short description of data set [2]: folding enthalpy; higher = less favourable; fluorescence melt of hairpins on a sequencing array, two-state fit. Particulars: sodium 0.088 M. A digest of the protocol: as §1

Regarding GCTGGGCGAAAGCCCCGC ((.((((....)))).)), the Tm in data set [1] was 58.5 °C. The folding enthalpy in data set [2] was -16.1 kcal/mol.

In the case of GCTGGGCGAAAGCCTGGC ((..(((....)))..)), in data set [1], the Tm amounted to 60.9 °C. In addition, in data set [2], the folding enthalpy is -24.5 kcal/mol.

As for GCTGGGCGAAAGCGAAGC (((..((....))..))), the Tm in data set [1] stood at 47.5 °C. Further, in data set [2], the folding enthalpy is -20 kcal/mol.

For GCTGGGCGAAAGCTGAGC (((..((....))..))), the Tm in data set [1] is 49.3 °C. Also, the folding enthalpy in data set [2] is -21 kcal/mol.

As to GCTGGGGAAACCCAGC ((((((....)))))), the Tm in data set [1] was 69.3 °C. Also, in data set [2], the folding enthalpy was -37.5 kcal/mol.

As for GCTGGTCGAAAGACTAGC (((.(((....))).))), the Tm in data set [1] came to 57.6 °C. Moreover, the folding enthalpy in data set [2] is -43.2 kcal/mol.

GCTGGTGGAAACACCGGC ((.((((....)))).)): the Tm in data set [1] was found to be 62.6 °C. For the same sequence, the folding enthalpy in data set [2] was -36.1 kcal/mol.

On to GCTGGTGGAAACGCTAGC (((.(.(....).).))), for which the Tm in data set [1] was found to be 41.2 °C. Also, the folding enthalpy in data set [2] was -26.8 kcal/mol.

For GCTGTAGCGAAAGCTAGC (((..(((....)))))), the Tm in data set [1] came to 46.4 °C. Moreover, the folding enthalpy in data set [2] is -14 kcal/mol.

With GCTGTAGGAAACTGCAGC ((((.((....)).)))), the Tm in data set [1] is 52.6 °C. Moreover, the folding enthalpy in data set [2] was -43.3 kcal/mol.

In the case of GCTGTAGGAAACTGTAGC (((..((....))..))), the Tm in data set [1] was 29.2 °C. Besides, the folding enthalpy in data set [2] is -11.7 kcal/mol.

Take GCTGTATCGAAAGATAGC (((..(((....)))))): the Tm in data set [1] came out at 33.7 °C. In addition, the folding enthalpy in data set [2] was -18.4 kcal/mol.

For GCTGTCGAAAGACAAAGC ((((((....)))..))), the Tm in data set [1] stood at 48.9 °C. In addition, the folding enthalpy in data set [2] is -23.9 kcal/mol.

As for GCTGTCGAAAGACCAAGC ((((((....)))..))), the Tm in data set [1] was found to be 38.9 °C. The folding enthalpy in data set [2] is -19.5 kcal/mol.

As to GCTGTCGAAAGACGAAGC ((((((....)))..))), in data set [1], the Tm stood at 44.3 °C. For the same sequence, the folding enthalpy in data set [2] is -18.4 kcal/mol.

On to GCTGTCGGAAACGACGGC ((.((((....)))).)), for which the Tm in data set [1] was 64 °C. For the same sequence, the folding enthalpy in data set [2] was -34.2 kcal/mol.

For GCTGTCGGAAACGATGGC ((..(((....)))..)), in data set [1], the Tm turned out to be 47.8 °C. Moreover, the folding enthalpy in data set [2] is -33.5 kcal/mol.

As to GCTGTCGGAAACGGCAGC ((((.((....)).)))), the Tm in data set [1] was found to be 63 °C. In addition, the folding enthalpy in data set [2] is -47.7 kcal/mol.

GCTGTGCGAAAGCACTGC ((.((((....)))).)): the Tm in data set [1] turned out to be 68.1 °C. Moreover, the folding enthalpy in data set [2] is -24.1 kcal/mol.

With GCTGTGCGAAAGCCAAGC (((..((....))..))), the Tm in data set [1] amounted to 46.2 °C. The folding enthalpy in data set [2] is -19.2 kcal/mol.

GCTGTGCGAAAGCCTAGC (((..((....))..))): in data set [1], the Tm stood at 44.3 °C. Also, the folding enthalpy in data set [2] is -18.2 kcal/mol.

For the sequence GCTGTGGGAAACCACGGC ((.((((....)))).)), in data set [1], the Tm worked out at 58.8 °C. For the same sequence, the folding enthalpy in data set [2] was -36.2 kcal/mol.

With GCTGTGGGAAACTACGGC ((.((.(....).)).)), the Tm in data set [1] was 42.6 °C. Further, the folding enthalpy in data set [2] is -31.6 kcal/mol.

In the case of GCTGTGTCGAAAGACAGC (((..(((....)))))), the Tm in data set [1] is 48.9 °C. Also, the folding enthalpy in data set [2] was -17.3 kcal/mol.

Consider GCTGTTGGAAACAGCAGC ((((.((....)).)))), for which the Tm in data set [1] stood at 63 °C. Besides, the folding enthalpy in data set [2] is -12.4 kcal/mol.

As for GCTGTTGGAAACGACAGC (((((.(....).))))), the Tm in data set [1] is 54.7 °C. Further, the folding enthalpy in data set [2] is -40.7 kcal/mol.

For the sequence GCTTAACCGAAAGGTAGC (((..(((....)))))), the Tm in data set [1] was 42.2 °C. Further, the folding enthalpy in data set [2] was -19 kcal/mol.

Turning to GCTTAAGAAATTAAGC ((((((....)))))), the Tm in data set [1] worked out at 43.5 °C. Moreover, the folding enthalpy in data set [2] was -26.4 kcal/mol.

As to GCTTACGAAAGTAAAAGC ((((((....)))..))), the Tm in data set [1] came out at 41.7 °C. Also, in data set [2], the folding enthalpy was -27.5 kcal/mol.

For the sequence GCTTACGAAAGTAAGC ((((((....)))))), in data set [1], the Tm was 68.9 °C. Also, the folding enthalpy in data set [2] was -31.8 kcal/mol.

On to GCTTACGAAAGTAGCAGC ((((((....)))..))), for which the Tm in data set [1] was found to be 38.1 °C. The folding enthalpy in data set [2] is -18.4 kcal/mol.

As for GCTTACGAAAGTAGGAGC ((((((....)))..))), the Tm in data set [1] stood at 35 °C. The folding enthalpy in data set [2] was -25.3 kcal/mol.

Regarding GCTTACGCGAAAGCGAGC (((..(((....)))))), the Tm in data set [1] came out at 43 °C. Besides, in data set [2], the folding enthalpy is -12.7 kcal/mol.

Turning to GCTTACGGAAACGTAAAC (.(((((....))))).), the Tm in data set [1] came out at 33.3 °C. Moreover, the folding enthalpy in data set [2] was -17.9 kcal/mol.

Turning to GCTTACGGAAACGTGAGC (((.(((....))).))), in data set [1], the Tm stood at 52.6 °C. In data set [2], the folding enthalpy is -43.4 kcal/mol.

For the sequence GCTTACTCGAAAGAGAGC (((..(((....)))))), the Tm in data set [1] was found to be 30.1 °C. Besides, in data set [2], the folding enthalpy is -14.5 kcal/mol.

Turning to GCTTAGCGAAAGCATAGC (((..((....))..))), the Tm in data set [1] was determined as 45.7 °C. For the same sequence, in data set [2], the folding enthalpy is -16.8 kcal/mol.

With GCTTAGCGAAAGCCCAGC (((..((....))..))), in data set [1], the Tm is 33.4 °C. In addition, in data set [2], the folding enthalpy is -11.5 kcal/mol.

As to GCTTAGCGAAAGCCGAGC (((..((....))..))), the Tm in data set [1] was 42 °C. Further, the folding enthalpy in data set [2] is -15.8 kcal/mol.

GCTTAGCGAAAGCGTAGC (((..((....))..))): the Tm in data set [1] is 61.3 °C. The folding enthalpy in data set [2] is -28.9 kcal/mol.

In the case of GCTTAGCGAAAGCTACGC ((.((((....)))).)), the Tm in data set [1] was determined as 51.9 °C. In data set [2], the folding enthalpy was -22.4 kcal/mol.

GCTTAGCGAAAGCTAGGC ((.((((....)))).)): the Tm in data set [1] came to 60.4 °C. For the same sequence, the folding enthalpy in data set [2] was -28.3 kcal/mol.

Consider GCTTAGCGAAAGCTCTGC ((..(((....)))..)), for which the Tm in data set [1] came to 37.8 °C. Moreover, the folding enthalpy in data set [2] was -16.4 kcal/mol.

Regarding GCTTAGCGAAAGCTTTGC ((..(((....)))..)), the Tm in data set [1] amounted to 44.3 °C. Moreover, the folding enthalpy in data set [2] was -14.8 kcal/mol.

In the case of GCTTATACGAAAGTAAGC (((..(((....)))))), the Tm in data set [1] worked out at 37.4 °C. In data set [2], the folding enthalpy was -21.5 kcal/mol.

Turning to GCTTATGGAAACATAAGC (((((((....))))))), the Tm in data set [1] was determined as 56 °C. Further, the folding enthalpy in data set [2] was -40.6 kcal/mol.

Consider GCTTCAGGAAACTGAAAC (.(((((....))))).), for which, in data set [1], the Tm is 31.5 °C. In data set [2], the folding enthalpy was -15 kcal/mol.

Consider GCTTCCCGAAAGGGAGC (((.(((....)))))), for which the Tm in data set [1] was found to be 57.1 °C. Besides, the folding enthalpy in data set [2] was -22.3 kcal/mol.

For the sequence GCTTCCGAAAGGACAGC ((((((....))).))), in data set [1], the Tm amounted to 47.8 °C. The folding enthalpy in data set [2] was -24.4 kcal/mol.

Take GCTTCCGAAAGGATAGC ((((((....))).))): in data set [1], the Tm was found to be 48.7 °C. Further, the folding enthalpy in data set [2] was -24.9 kcal/mol.

Take GCTTCCGGAAACGAAAGC ((((.((....)).)))): in data set [1], the Tm was found to be 43 °C. Also, the folding enthalpy in data set [2] is -29.7 kcal/mol.

For GCTTCGCGAAAGCAGAGC (((..((....))..))), the Tm in data set [1] was 48.3 °C. Moreover, the folding enthalpy in data set [2] is -18.2 kcal/mol.

Consider GCTTCGCGAAAGCGGGGC ((..(((....)))..)), for which the Tm in data set [1] was 57.9 °C. The folding enthalpy in data set [2] is -18.5 kcal/mol.

GCTTCGCGAAAGCGTCGC ((..(((....)))..)): the Tm in data set [1] worked out at 41.4 °C. Besides, the folding enthalpy in data set [2] is -15.6 kcal/mol.
